Assays:
D(1A) dopamine receptor = D(1A) dopamine receptor (Rattus norvegicus, UniProt P18901); assay: Binding Affinity was determined against Dopamine receptor D1 in rat striatal membranes using [3H]- SCH 23390 radioligand.; type: cell membranes, Striatum, Membrane
Outline: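 Competition binding with rat striatal membranes as tissue source, reported as pKi. The labelled site is the D1-like family (D1 and D5 subtypes), not D1 alone. All compounds were tested as racemates.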

D(2) dopamine receptor = D(2) dopamine receptor (Rattus norvegicus, UniProt P61169); assay: Binding Affinity was determined against Dopamine receptor D2 in rat striatal membranes using [3H]- spiperone radioligand.; type: cell membranes, Striatum, Membrane
D(2) dopamine receptor, sequence (P61169 whole entry): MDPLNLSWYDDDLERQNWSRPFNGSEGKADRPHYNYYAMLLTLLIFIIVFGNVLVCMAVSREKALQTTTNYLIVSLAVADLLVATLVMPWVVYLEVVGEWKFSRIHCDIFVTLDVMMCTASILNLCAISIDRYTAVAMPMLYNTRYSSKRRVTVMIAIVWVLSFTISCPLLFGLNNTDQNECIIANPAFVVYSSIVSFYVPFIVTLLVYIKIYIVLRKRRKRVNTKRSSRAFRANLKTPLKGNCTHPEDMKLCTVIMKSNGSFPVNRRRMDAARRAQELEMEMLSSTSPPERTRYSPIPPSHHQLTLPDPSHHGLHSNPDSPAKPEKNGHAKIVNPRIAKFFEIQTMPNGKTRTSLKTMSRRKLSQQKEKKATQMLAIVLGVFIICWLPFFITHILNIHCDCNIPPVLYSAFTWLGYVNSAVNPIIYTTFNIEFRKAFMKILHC

D(1A) dopamine receptor, sequence (P18901 whole entry): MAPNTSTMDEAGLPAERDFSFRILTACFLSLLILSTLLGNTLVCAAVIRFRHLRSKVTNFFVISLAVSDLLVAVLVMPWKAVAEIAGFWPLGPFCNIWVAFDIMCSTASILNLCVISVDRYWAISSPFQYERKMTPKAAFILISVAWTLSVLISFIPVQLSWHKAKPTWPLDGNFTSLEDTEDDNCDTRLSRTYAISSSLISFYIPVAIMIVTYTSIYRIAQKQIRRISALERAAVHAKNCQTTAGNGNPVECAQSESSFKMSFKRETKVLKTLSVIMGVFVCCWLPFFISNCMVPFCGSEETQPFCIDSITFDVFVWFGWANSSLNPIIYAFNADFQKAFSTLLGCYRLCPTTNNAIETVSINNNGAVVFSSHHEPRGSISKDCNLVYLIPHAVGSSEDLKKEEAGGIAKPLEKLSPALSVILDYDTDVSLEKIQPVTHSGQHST

Row | Structure (SMILES) | Ki (D(1A) dopamine receptor) [µM] | Ki (D(2) dopamine receptor) [µM]
1 | CCCN1CCc2c(Br)ccc(O)c2C1Cc1cc(OC)ccc1Br (centres undefined) | 7.41 | > 10
2 | COc1ccc(Br)c(CC2c3c(O)ccc(Br)c3CCN2C)c1 (centres undefined) | 0.389 | > 10
3 | CCN1CCc2cccc3c2C1Cc1cc(O)ccc1O3 (centres undefined) | 6.76 | > 10
4 | COc1cc2c3c(c1)Oc1ccccc1CC3N(C)CC2 (centres undefined) | 4.27 | 9.33
5 | CCN1CCc2cc(OC)cc3c2C1Cc1ccccc1O3 (centres undefined) | > 10 | 8.51
6 | CCCN1CCc2cc(O)cc3c2C1Cc1ccccc1O3 (centres undefined) | > 10 | > 10
7 | CN1CCc2cc(O)cc3c2C1Cc1ccccc1O3 (centres undefined) | 2.88 | 0.275
8 | CCN1CCc2c(Br)ccc(O)c2C1Cc1cc(OC)ccc1Br (centres undefined) | 1.55 | > 10
9 | CN1CCc2cccc3c2C1Cc1cc(O)ccc1O3 (centres undefined) | 4.79 | 0.724
10 | COc1ccc2c(c1)CC1c3c(ccc(Br)c3CCN1C)O2 (centres undefined) | 7.59 | 0.851
11 | COc1ccc2c(c1)CC1c3c(cccc3O2)CCN1C (centres undefined) | 5.25 | 1.23
12 | COc1cc(Br)c2c(c1)CCN(C)C2Cc1ccccc1O (centres undefined) | 11.7 | 7.08
13 | CCCN1CCc2cccc3c2C1Cc1cc(O)ccc1O3 (centres undefined) | > 10 | > 10
14 | CCCN1CCc2cc(OC)cc3c2C1Cc1ccccc1O3 (centres undefined) | > 10 | 3.47
15 | CCN1CCc2cc(OC)cc(Br)c2C1Cc1ccccc1O (centres undefined) | 3.02 | 3.09
16 | CCN1CCc2cccc3c2C1Cc1cc(OC)ccc1O3 (centres undefined) | > 10 | 1.86
17 | CCCN1CCc2c(Br)ccc3c2C1Cc1cc(OC)ccc1O3 (centres undefined) | 2.45 | > 10
18 | CCCN1CCc2cccc3c2C1Cc1cc(OC)ccc1O3 (centres undefined) | 3.89 | > 10
19 | COc1cc(Br)cc2c1C(Cc1ccccc1O)N(C)CC2 (centres undefined) | 1.7 | 1.82
20 | CCN1CCc2cc(Br)cc(OC)c2C1Cc1ccccc1O (centres undefined) | 5.62 | 2.19
21 | CCN1CCc2c(Br)ccc3c2C1Cc1cc(OC)ccc1O3 (centres undefined) | 3.47 | > 10
22 | CCN1CCc2cc(O)cc3c2C1Cc1ccccc1O3 (centres undefined) | 3.47 | 6.46
